Test results as given in ChEMBL document CHEMBL1139198, “Aryl sulfonamido indane inhibitors of the Kv1.5 ion channel” (Bioorg Med Chem Lett, 2007).
Converted amounts (≈) assume the structure as drawn. Each block holds one compound with its values, some of them ahead of it.

Legend:
[1] = molecular target: T1, Potassium voltage-gated channel subfamily A member 5 (Homo sapiens, UniProt P22460); assay: Inhibition of Kv1.5 channel mediated delayed rectifier potassium current by patch-clamp technique
[2] = Aqueous solubility of the compound; assay type: physicochemical; details: buffer
Method in brief: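 Crystalline solid; shake-flask method in 50 mM phosphate-buffered saline, pH 6.8; dissolved compound quantified by LC/MS/MS.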

[3] = molecular target: T1, Potassium voltage-gated channel subfamily A member 5; assay: Inhibition of Kv1.5 channel mediated delayed rectifier potassium current at 1 uM by patch-clamp technique
Rattus norvegicus [4] = species on record: Rattus norvegicus; assay: Inhibition of rat calcium channel GH3 at 10 uM
hERG (KCNH2) = hERG (KCNH2) (Homo sapiens, UniProt Q12809); assay: Inhibition of hERG at 10 uM; assay type: toxicity
[5] = molecular target: SCN5A (sodium channel protein type 5 subunit alpha) (Homo sapiens, UniProt Q14524); assay: Inhibition of human SCN5A channel at 10 uM
[6] = Oral bioavailability in rat at 20 umol/kg; assay type: ADME, organism-based; details: in vivo
[7] = Oral bioavailability in dog at 20 umol/kg; assay type: ADME, organism-based, Canis lupus familiaris; details: in vivo
[8] = Half life in intra arterial infusion dosed rat at 10 umol/kg; assay type: ADME, organism-based; details: in vivo
[9] = Half life in intra arterial infusion dosed dog at 10 umol/kg; assay type: ADME, organism-based, Canis lupus familiaris; details: in vivo
[10] = Clearance in rat at 20 umol/kg, po; assay type: ADME, organism-based; details: in vivo
[11] = Clearance in dog at 20 umol/kg, po; assay type: ADME, organism-based, Canis lupus familiaris; details: in vivo
Rattus norvegicus [12] = assay: Volume of distribution in rat at 20 umol/kg, po; assay type: ADME, organism-based; details: in vivo
Canis familiaris = assay: Volume of distribution in dog at 20 umol/kg, po; assay type: ADME, organism-based, Canis lupus familiaris; details: in vivo

T1 sequence (P22460 whole entry): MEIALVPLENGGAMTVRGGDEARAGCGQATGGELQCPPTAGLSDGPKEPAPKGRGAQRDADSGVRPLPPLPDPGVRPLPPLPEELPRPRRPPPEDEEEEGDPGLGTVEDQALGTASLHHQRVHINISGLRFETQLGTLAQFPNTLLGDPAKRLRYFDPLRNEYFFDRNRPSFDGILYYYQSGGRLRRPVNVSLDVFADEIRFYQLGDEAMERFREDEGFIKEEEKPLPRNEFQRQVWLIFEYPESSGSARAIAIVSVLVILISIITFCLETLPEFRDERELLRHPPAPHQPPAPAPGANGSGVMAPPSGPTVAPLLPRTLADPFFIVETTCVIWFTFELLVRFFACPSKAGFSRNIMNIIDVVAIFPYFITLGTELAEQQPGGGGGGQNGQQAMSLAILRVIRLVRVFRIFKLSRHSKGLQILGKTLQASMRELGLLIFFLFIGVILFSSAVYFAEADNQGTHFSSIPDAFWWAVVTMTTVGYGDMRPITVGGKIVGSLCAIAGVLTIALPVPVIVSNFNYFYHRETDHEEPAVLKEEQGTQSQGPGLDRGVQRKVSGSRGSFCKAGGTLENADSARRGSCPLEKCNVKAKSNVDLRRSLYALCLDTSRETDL
Chain of SCN5A (sodium channel protein type 5 subunit alpha) (Q14524 whole entry): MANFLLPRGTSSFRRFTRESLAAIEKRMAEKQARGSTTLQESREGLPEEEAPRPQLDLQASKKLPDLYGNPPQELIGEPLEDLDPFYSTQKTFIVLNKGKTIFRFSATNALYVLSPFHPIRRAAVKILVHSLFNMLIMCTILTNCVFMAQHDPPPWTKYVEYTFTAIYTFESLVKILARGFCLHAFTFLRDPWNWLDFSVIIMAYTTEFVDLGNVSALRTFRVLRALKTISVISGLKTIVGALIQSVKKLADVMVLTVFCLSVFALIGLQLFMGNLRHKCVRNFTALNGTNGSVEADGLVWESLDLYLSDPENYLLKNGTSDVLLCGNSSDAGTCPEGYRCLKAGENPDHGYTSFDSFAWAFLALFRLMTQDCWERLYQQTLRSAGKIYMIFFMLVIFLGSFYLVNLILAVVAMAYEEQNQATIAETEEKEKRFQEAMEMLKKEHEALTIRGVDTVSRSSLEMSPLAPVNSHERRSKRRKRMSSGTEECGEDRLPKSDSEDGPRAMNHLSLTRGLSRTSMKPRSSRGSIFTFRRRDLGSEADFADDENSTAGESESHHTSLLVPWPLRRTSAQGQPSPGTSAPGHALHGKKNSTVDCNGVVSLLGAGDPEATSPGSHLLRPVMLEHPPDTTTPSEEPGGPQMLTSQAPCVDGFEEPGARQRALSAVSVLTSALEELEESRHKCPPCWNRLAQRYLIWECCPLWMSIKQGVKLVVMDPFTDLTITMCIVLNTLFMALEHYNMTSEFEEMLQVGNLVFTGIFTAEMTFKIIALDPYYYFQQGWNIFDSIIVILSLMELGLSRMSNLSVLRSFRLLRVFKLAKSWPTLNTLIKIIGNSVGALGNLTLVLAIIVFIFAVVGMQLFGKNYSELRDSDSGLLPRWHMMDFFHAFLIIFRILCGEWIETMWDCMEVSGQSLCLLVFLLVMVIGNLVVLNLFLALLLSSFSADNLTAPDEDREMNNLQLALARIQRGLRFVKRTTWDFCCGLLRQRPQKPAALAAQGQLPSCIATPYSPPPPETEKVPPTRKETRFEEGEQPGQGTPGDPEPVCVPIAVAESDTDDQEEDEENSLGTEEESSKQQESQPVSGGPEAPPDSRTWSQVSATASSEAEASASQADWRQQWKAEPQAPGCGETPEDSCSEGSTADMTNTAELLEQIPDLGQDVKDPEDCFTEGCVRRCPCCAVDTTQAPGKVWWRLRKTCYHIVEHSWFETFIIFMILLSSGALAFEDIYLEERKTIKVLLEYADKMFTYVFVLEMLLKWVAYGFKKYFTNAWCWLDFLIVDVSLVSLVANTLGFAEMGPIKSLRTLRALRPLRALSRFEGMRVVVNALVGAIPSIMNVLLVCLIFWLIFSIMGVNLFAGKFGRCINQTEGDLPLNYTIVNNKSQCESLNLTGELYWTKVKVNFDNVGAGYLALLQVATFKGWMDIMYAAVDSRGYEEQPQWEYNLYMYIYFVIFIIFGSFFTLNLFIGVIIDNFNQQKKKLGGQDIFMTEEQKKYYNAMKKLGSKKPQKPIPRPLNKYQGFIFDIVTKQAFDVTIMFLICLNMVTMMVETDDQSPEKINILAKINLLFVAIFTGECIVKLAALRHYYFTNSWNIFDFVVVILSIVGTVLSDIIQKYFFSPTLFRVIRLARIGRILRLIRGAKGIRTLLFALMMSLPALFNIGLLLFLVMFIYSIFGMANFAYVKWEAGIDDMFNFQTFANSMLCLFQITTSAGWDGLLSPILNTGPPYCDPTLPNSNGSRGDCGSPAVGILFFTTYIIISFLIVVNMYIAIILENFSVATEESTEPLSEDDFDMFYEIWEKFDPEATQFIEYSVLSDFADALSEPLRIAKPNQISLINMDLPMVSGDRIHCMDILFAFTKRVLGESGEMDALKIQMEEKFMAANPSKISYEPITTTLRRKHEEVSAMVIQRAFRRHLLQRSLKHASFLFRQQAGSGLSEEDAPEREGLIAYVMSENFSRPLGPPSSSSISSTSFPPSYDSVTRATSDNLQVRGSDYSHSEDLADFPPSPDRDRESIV
Chain of hERG (KCNH2) (Q12809 whole entry): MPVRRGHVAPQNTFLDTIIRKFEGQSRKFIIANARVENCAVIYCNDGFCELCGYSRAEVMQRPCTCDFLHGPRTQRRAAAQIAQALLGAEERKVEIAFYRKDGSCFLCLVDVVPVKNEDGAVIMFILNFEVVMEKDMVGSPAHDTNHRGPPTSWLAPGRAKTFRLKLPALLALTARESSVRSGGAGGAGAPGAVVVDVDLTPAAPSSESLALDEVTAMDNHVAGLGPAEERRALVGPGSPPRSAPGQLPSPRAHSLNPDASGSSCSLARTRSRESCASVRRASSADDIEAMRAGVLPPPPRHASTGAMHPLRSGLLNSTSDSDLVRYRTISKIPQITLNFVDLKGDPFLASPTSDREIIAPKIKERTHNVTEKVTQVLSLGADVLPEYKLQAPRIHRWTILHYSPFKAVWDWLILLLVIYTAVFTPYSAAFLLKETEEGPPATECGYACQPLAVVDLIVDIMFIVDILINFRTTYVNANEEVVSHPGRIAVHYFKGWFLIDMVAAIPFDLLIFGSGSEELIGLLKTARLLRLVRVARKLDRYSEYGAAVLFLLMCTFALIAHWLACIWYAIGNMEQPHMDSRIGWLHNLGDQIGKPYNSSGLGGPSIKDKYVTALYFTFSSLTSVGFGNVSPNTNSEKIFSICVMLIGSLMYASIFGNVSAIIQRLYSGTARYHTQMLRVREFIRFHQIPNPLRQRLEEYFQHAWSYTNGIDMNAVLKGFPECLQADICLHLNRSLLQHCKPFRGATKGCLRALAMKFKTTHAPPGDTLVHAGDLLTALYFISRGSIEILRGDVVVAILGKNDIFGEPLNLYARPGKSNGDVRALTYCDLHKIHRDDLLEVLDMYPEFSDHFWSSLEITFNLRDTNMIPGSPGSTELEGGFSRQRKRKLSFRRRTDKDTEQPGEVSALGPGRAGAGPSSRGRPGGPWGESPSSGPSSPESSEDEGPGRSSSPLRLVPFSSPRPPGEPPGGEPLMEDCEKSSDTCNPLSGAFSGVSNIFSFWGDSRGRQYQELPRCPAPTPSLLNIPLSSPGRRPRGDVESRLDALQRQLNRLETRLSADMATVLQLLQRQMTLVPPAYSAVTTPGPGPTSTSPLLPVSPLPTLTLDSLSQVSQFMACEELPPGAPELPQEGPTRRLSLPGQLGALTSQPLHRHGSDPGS

SMILES: CCc1ccc(S(=O)(=O)N[C@@H]2c3cc(NC(=O)c4cccc(OC)c4)ccc3CC[C@H]2O)cc1 (racemic)
- IC50 [1]: 440 nM

SMILES: CCc1ccc(S(=O)(=O)N[C@@H]2c3cccc(NC(=O)c4cccc(OC)c4)c3C[C@H]2O)cc1 (racemic)
- inhibition [3]: 17%

SMILES: CCc1ccc(S(=O)(=O)NCc2cccc(NC(=O)c3cccc(OC)c3)c2)cc1
- IC50 [1]: 240 nM
- solubility ([2]; read-out: Solubility): 0.8 µg/mL (≈ 1.88 µM)

SMILES: CCc1ccc(S(=O)(=O)NC2CCc3ccc(NC(=O)c4cccc(OC)c4)cc32)cc1 (racemic)
- IC50 [1]: 150 nM
- solubility ([2]; read-out: Solubility): < 0.1 µg/mL

SMILES: CCc1ccc(S(=O)(=O)N[C@@H]2c3cc(NC(=O)c4cccc(OC)c4)ccc3CCC[C@H]2O)cc1 (racemic)
- IC50 [1]: 200 nM

SMILES: CCc1ccc(S(=O)(=O)N[C@@H]2c3c(cccc3NC(=O)c3cccc(OC)c3)C[C@H]2O)cc1 (racemic)
- IC50 [1]: 880 nM

Continued, in another order:

- IC50 [1]: 160 nM
- solubility [2]: 2.9 µg/mL (≈ 6.22 µM)
SMILES: CCc1ccc(S(=O)(=O)N[C@@H]2c3cc(NC(=O)c4cccc(OC)c4)ccc3C[C@H]2O)cc1 (racemic)

- IC50 [1]: 300 nM
SMILES: CCc1ccc(S(=O)(=O)N[C@@H]2c3cc(NC(=O)c4cccc(OC)c4)ccc3C[C@@H]2O)cc1 (racemic)

- IC50 [1]: 760 nM
SMILES: CCc1ccc(S(=O)(=O)N[C@H]2c3cc(NC(=O)c4cccc(OC)c4)ccc3C[C@@H]2O)cc1

- inhibition (Rattus norvegicus [4]): 27%
SMILES: CCc1ccc(S(=O)(=O)N[C@@H]2c3cc(NC(=O)c4cccc(OC)c4)ccc3C[C@H]2O)cc1 [listing 1 of 2 here]

- inhibition [3]: 24%
SMILES: CCc1ccc(S(=O)(=O)N[C@@H]2c3ccc(NC(=O)c4cccc(OC)c4)cc3C[C@H]2O)cc1 (racemic)

- inhibition [3]: 2%
SMILES: CCc1ccc(S(=O)(=O)N[C@@H]2c3cc(N)ccc3C[C@H]2O)cc1 (racemic)

- inhibition [3]: 3%
SMILES: CCc1ccc(S(=O)(=O)N[C@@H]2c3ccccc3C[C@H]2O)cc1 (racemic)

- IC50 [1]: 33 nM
- solubility [2]: 1.3 µg/mL (≈ 2.79 µM)
- bioavailability [6]: 1%
- bioavailability [7]: 5%
- half-life [8]: 24 min
- half-life [9]: 90 min
- CL/F [10]: 200 mL/min/kg
- CL/F [11]: 12 mL/min/kg
- Vd (Rattus norvegicus [12]): 4 L/kg
- Vd (Canis familiaris): 1.4 L/kg
SMILES: CCc1ccc(S(=O)(=O)N[C@@H]2c3cc(NC(=O)c4cccc(OC)c4)ccc3C[C@H]2O)cc1 [listing 2 of 2 here]
- inhibition at 10 µM (hERG (KCNH2)): 37%
- inhibition at 10 µM [5]: 15%
